From ChEMBL document CHEMBL2040727, “Substituted thiazoles VI. Synthesis and antitumor activity of new 2-acetamido- and 2 or 3-propanamido-thiazole analogs” (2012)

System: MDA-MB-468
Assay: Growth inhibition of human MDA-MB-468 cells at 10 uM after 48 hrs by coulter counter analysis
Type: functional
Settings: MDA-MB-468, 48 h, read-out: GI
How it was run: (§1)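 Single-dose NCI 60-line panel screen of test compounds. Cells grown in RPMI 1640 with 10% FBS. Compounds dissolved in DMSO, then diluted in phosphate buffer saline (final DMSO below 1%). Wells run in duplicate at 6 × 10⁴ cells/ml. Controls held PBS and DMSO at matching dilutions. Incubation 48 h at 37 °C under humidified 5% CO2. Cells diluted tenfold in saline and counted by Coulter counter. Percent growth inhibition taken from mean-graph of treated-cell growth.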

| Structure (SMILES) | inhibition of growth at 10 µM |
| --- | --- |
| CCOC(=O)c1sc(NC(=O)C(C)N2CCOCC2)nc1C (stereo not drawn) | < 10% |

System: not listed separately
Assay: Growth inhibition of human NCI-ADR-RES cells at 10 uM after 48 hrs by coulter counter analysis
Type: functional
Settings: read-out: GI
How it was run: as §1

| Structure (SMILES) | inhibition of growth at 10 µM |
| --- | --- |
| CCOC(=O)c1sc(NC(=O)C(C)N2CCOCC2)nc1C (stereo not drawn) | < 10% |

System: SW-620
Assay: Growth inhibition of human SW620 cells at 10 uM after 48 hrs by coulter counter analysis
Type: functional
Settings: SW-620, 48 h, read-out: GI
How it was run: (§2)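 Single-dose screen in the NCI 60 cell line panel. Cells grown in RPMI 1640 with 10% FBS. Compounds dissolved in DMSO and diluted in phosphate buffered saline, final DMSO under 1%. Duplicate wells seeded from culture at 6 × 10⁴ cells/ml. Incubated 48 h at 37 °C, humidified, 5% CO2. Cells diluted tenfold in saline and Coulter-counted. Percent growth inhibition computed against PBS/DMSO controls.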

| Structure (SMILES) | inhibition of growth at 10 µM |
| --- | --- |
| CCOC(=O)c1sc(NC(=O)C(C)N2CCOCC2)nc1C (stereo not drawn) | < 10% |

System: M14
Assay: Growth inhibition of human M14 cells at 10 uM after 48 hrs by coulter counter analysis
Type: functional
Settings: M14, 48 h, read-out: GI
How it was run: as §1

| Structure (SMILES) | inhibition of growth at 10 µM |
| --- | --- |
| CCOC(=O)c1sc(NC(=O)C(C)N2CCOCC2)nc1C (stereo not drawn) | < 10% |

System: IGROV-1
Assay: Growth inhibition of human IGROV1 cells at 10 uM after 48 hrs by coulter counter analysis
Type: functional
Settings: IGROV-1, 48 h, read-out: GI
How it was run: as §1

| Structure (SMILES) | inhibition of growth at 10 µM |
| --- | --- |
| CCOC(=O)c1sc(NC(=O)C(C)N2CCOCC2)nc1C (stereo not drawn) | < 10% |

System: SF-295
Assay: Growth inhibition of human SF295 cells at 10 uM after 48 hrs by coulter counter analysis
Type: functional
Settings: SF-295, 48 h, read-out: GI
How it was run: as §1

| Structure (SMILES) | inhibition of growth at 10 µM |
| --- | --- |
| CCOC(=O)c1sc(NC(=O)C(C)N2CCOCC2)nc1C (stereo not drawn) | < 10% |

System: RPMI-8226
Assay: Growth inhibition of human RPMI8226 cells at 10 uM after 48 hrs by coulter counter analysis
Type: functional
Settings: RPMI-8226, 48 h, read-out: GI
How it was run: as §1

| Structure (SMILES) | inhibition of growth at 10 µM |
| --- | --- |
| CCOC(=O)c1sc(NC(=O)C(C)N2CCOCC2)nc1C (stereo not drawn) | < 10% |

System: T47D
Assay: Growth inhibition of human T47D cells at 10 uM after 48 hrs by coulter counter analysis
Type: functional
Settings: read-out: GI
How it was run: as §2

| Structure (SMILES) | inhibition of growth at 10 µM |
| --- | --- |
| CCOC(=O)c1sc(NC(=O)C(C)N2CCOCC2)nc1C (stereo not drawn) | < 10% |

System: LOX IMVI
Assay: Growth inhibition of human LOXIMVI cells at 10 uM after 48 hrs by coulter counter analysis
Type: functional
Settings: read-out: GI
How it was run: as §1

| Structure (SMILES) | inhibition of growth at 10 µM |
| --- | --- |
| CCOC(=O)c1sc(NC(=O)C(C)N2CCOCC2)nc1C (stereo not drawn) | < 10% |

System: MDA-MB-435
Assay: Growth inhibition of human MDA-MB-435 cells at 10 uM after 48 hrs by coulter counter analysis
Type: functional
Settings: MDA-MB-435, 48 h, read-out: GI
How it was run: as §1

| Structure (SMILES) | inhibition of growth at 10 µM |
| --- | --- |
| CCOC(=O)c1sc(NC(=O)C(C)N2CCOCC2)nc1C (stereo not drawn) | < 10% |

System: OVCAR-4
Assay: Growth inhibition of human OVCAR4 cells at 10 uM after 48 hrs by coulter counter analysis
Type: functional
Settings: OVCAR-4, 48 h, read-out: GI
How it was run: as §1

| Structure (SMILES) | inhibition of growth at 10 µM |
| --- | --- |
| CCOC(=O)c1sc(NC(=O)C(C)N2CCOCC2)nc1C (stereo not drawn) | < 10% |

System: NCI-H322M
Assay: Growth inhibition of human NCI-H322M cells at 10 uM after 48 hrs by coulter counter analysis
Type: functional
Settings: read-out: GI
How it was run: as §1

| Structure (SMILES) | inhibition of growth at 10 µM |
| --- | --- |
| CCOC(=O)c1sc(NC(=O)C(C)N2CCOCC2)nc1C (stereo not drawn) | < 10% |

System: SN12C
Assay: Growth inhibition of human SN12C cells at 10 uM after 48 hrs by coulter counter analysis
Type: functional
Settings: read-out: GI
How it was run: as §1

| Structure (SMILES) | inhibition of growth at 10 µM |
| --- | --- |
| CCOC(=O)c1sc(NC(=O)C(C)N2CCOCC2)nc1C (stereo not drawn) | < 10% |

System: HOP-92
Assay: Growth inhibition of human HOP92 cells at 10 uM after 48 hrs by coulter counter analysis
Type: functional
Settings: HOP-92, 48 h, read-out: GI
How it was run: as §1

| Structure (SMILES) | inhibition of growth at 10 µM |
| --- | --- |
| CCOC(=O)c1sc(NC(=O)C(C)N2CCOCC2)nc1C (stereo not drawn) | < 10% |

System: not listed separately
Assay: Growth inhibition of human Hs 578T cells at 10 uM after 48 hrs by coulter counter analysis
Type: functional
Settings: read-out: GI
How it was run: as §1

| Structure (SMILES) | inhibition of growth at 10 µM |
| --- | --- |
| CCOC(=O)c1sc(NC(=O)C(C)N2CCOCC2)nc1C (stereo not drawn) | < 10% |

System: NCI-H226
Assay: Growth inhibition of human NCI-H226 cells at 10 uM after 48 hrs by coulter counter analysis
Type: functional
Settings: NCI-H226, 48 h, read-out: GI
How it was run: as §1

| Structure (SMILES) | inhibition of growth at 10 µM |
| --- | --- |
| CCOC(=O)c1sc(NC(=O)C(C)N2CCOCC2)nc1C (stereo not drawn) | < 10% |

System: BT-549
Assay: Growth inhibition of human BT549 cells at 10 uM after 48 hrs by coulter counter analysis
Type: functional
Settings: BT-549, 48 h, read-out: GI
How it was run: as §1

| Structure (SMILES) | inhibition of growth at 10 µM |
| --- | --- |
| CCOC(=O)c1sc(NC(=O)C(C)N2CCOCC2)nc1C (stereo not drawn) | < 10% |

System: MDA-MB-231
Assay: Growth inhibition of human MDA-MB-231 cells at 10 uM after 48 hrs by coulter counter analysis
Type: functional
Settings: MDA-MB-231, 48 h, read-out: GI
How it was run: as §1

| Structure (SMILES) | inhibition of growth at 10 µM |
| --- | --- |
| CCOC(=O)c1sc(NC(=O)C(C)N2CCOCC2)nc1C (stereo not drawn) | < 10% |
